Columns and labels:
[1] = molecular target: Beta-lactamase (Pseudomonas aeruginosa (strain ATCC 15692 / PAO1 / 1C / PRS 101 / LMG12228)) (UniProt P24735); assay: Inhibition of ampD, ampDh2 and ampDh3 deficient Pseudomonas aeruginosa PAO1 AmpC assessed as nitrocefin hydrolyzed per mg of protein at 120 uM by UV spectrophotometry
Method in brief: (§1)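 Cells cultured with or without 120 μM CCCP; crude extracts made by sonication; β-lactamase measured by UV spectrophotometry with 100 μM nitrocefin substrate at 30°C; specific activity as nmol nitrocefin hydrolyzed per min per mg protein (BCA, BSA standard); triplicate, averaged.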

[2] = molecular target: Beta-lactamase (Pseudomonas aeruginosa (strain ATCC 15692 / PAO1 / 1C / PRS 101 / LMG12228)) (UniProt P24735); assay: Inhibition of ampD, ampDh2, ampDh3 and ampG deficient Pseudomonas aeruginosa PAO1 AmpC assessed as nitrocefin hydrolyzed per mg of protein at 120 uM by UV spectrophotometry; method in brief: as §1
[3] = molecular target: Beta-lactamase (Pseudomonas aeruginosa (strain ATCC 15692 / PAO1 / 1C / PRS 101 / LMG12228)) (UniProt P24735); assay: Inhibition of ampD, ampDh2, ampDh3 and ampG deficient Pseudomonas aeruginosa PAO1 AmpC harboring pZY0901 conferring resistance to gentamycin assessed as nitrocefin hydrolyzed per mg of protein at 120 uM by UV spectrophotometry; method in brief: as §1
Pseudomonas aeruginosa [4] = assay: Antimicrobial activity against Pseudomonas aeruginosa isolate 1 obtained from cystic fibrosis patients after 16 to 20 hrs by broth microdilution method in presence of 120 uM carbonyl cyanide m-chlorophenyl-hydrazone; assay type: functional
Method in brief: (§2)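 CLSI broth microdilution in Mueller-Hinton broth with CCCP added from a 10 mM DMSO stock to 120 μM final, alongside 2-fold serial antibiotic dilutions. Inoculum from starter cultures grown to OD600 0.5. MIC is the lowest concentration preventing growth after 16-20 h at 37°C. Triplicate.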

Pseudomonas aeruginosa [5] = assay: Antimicrobial activity against Pseudomonas aeruginosa isolate 1 obtained from cystic fibrosis patients after 16 to 20 hrs by broth microdilution method; assay type: functional
Method in brief: (§3)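 CLSI broth microdilution: 2-fold serial antibiotic dilutions in Mueller-Hinton broth, inoculated with about 10^4 cells per 100 μl from starter cultures grown to OD600 0.5. MIC is the lowest concentration preventing growth after 16-20 h at 37°C. Triplicate.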

Pseudomonas aeruginosa [6] = assay: Antimicrobial activity against Pseudomonas aeruginosa isolate 2 obtained from cystic fibrosis patients after 16 to 20 hrs by broth microdilution method in presence of 120 uM carbonyl cyanide m-chlorophenyl-hydrazone; assay type: functional
Method in brief: (§4)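 CLSI broth microdilution in Mueller-Hinton broth with serial antibiotic dilutions. CCCP was added from a 10 mM DMSO stock to 120 μM final, then the bacterial culture was added as inoculum (about 10^4 cells from OD600 0.5 starter cultures). MIC was the lowest concentration preventing growth after 16 to 20 h at 37°C, run in triplicate.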

Pseudomonas aeruginosa [7] = assay: Antimicrobial activity against Pseudomonas aeruginosa isolate 2 obtained from cystic fibrosis patients after 16 to 20 hrs by broth microdilution method; assay type: functional
Method in brief: (§5)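 CLSI broth microdilution in Mueller-Hinton broth, serial 2-fold antibiotic dilutions. Inoculum about 10^4 cells per well, taken from starter cultures grown to OD600 0.5. MIC was the lowest antibiotic concentration preventing growth after 16 to 20 h at 37°C. Each MIC was determined in triplicate.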

Pseudomonas aeruginosa [8] = assay: Antimicrobial activity against Pseudomonas aeruginosa isolate 3 obtained from cystic fibrosis patients after 16 to 20 hrs by broth microdilution method in presence of 120 uM carbonyl cyanide m-chlorophenyl-hydrazone; assay type: functional; method in brief: as §4
Pseudomonas aeruginosa [9] = assay: Antimicrobial activity against Pseudomonas aeruginosa isolate 3 obtained from cystic fibrosis patients after 16 to 20 hrs by broth microdilution method; assay type: functional; method in brief: as §5
Pseudomonas aeruginosa [10] = assay: Antimicrobial activity against Pseudomonas aeruginosa isolate 4 obtained from cystic fibrosis patients after 16 to 20 hrs by broth microdilution method in presence of 120 uM carbonyl cyanide m-chlorophenyl-hydrazone; assay type: functional; method in brief: as §4
Pseudomonas aeruginosa [11] = assay: Antimicrobial activity against Pseudomonas aeruginosa isolate 4 obtained from cystic fibrosis patients after 16 to 20 hrs by broth microdilution method; assay type: functional; method in brief: as §5
Pseudomonas aeruginosa [12] = assay: Antimicrobial activity against Pseudomonas aeruginosa isolate 5 obtained from cystic fibrosis patients after 16 to 20 hrs by broth microdilution method in presence of 120 uM carbonyl cyanide m-chlorophenyl-hydrazone; assay type: functional; method in brief: as §4
Pseudomonas aeruginosa [13] = assay: Antimicrobial activity against Pseudomonas aeruginosa isolate 5 obtained from cystic fibrosis patients after 16 to 20 hrs by broth microdilution method; assay type: functional; method in brief: as §5
Pseudomonas aeruginosa [14] = assay: Antimicrobial activity against Pseudomonas aeruginosa isolate 6 obtained from cystic fibrosis patients after 16 to 20 hrs by broth microdilution method in presence of 120 uM carbonyl cyanide m-chlorophenyl-hydrazone; assay type: functional; method in brief: as §4
Pseudomonas aeruginosa [15] = assay: Antimicrobial activity against Pseudomonas aeruginosa isolate 6 obtained from cystic fibrosis patients after 16 to 20 hrs by broth microdilution method; assay type: functional; method in brief: as §5
Pseudomonas aeruginosa [16] = assay: Antimicrobial activity against Pseudomonas aeruginosa isolate 7 obtained from cystic fibrosis patients after 16 to 20 hrs by broth microdilution method in presence of 120 uM carbonyl cyanide m-chlorophenyl-hydrazone; assay type: functional; method in brief: as §4
Pseudomonas aeruginosa [17] = assay: Antimicrobial activity against Pseudomonas aeruginosa isolate 7 obtained from cystic fibrosis patients after 16 to 20 hrs by broth microdilution method; assay type: functional; method in brief: as §5
Pseudomonas aeruginosa [18] = assay: Antimicrobial activity against Pseudomonas aeruginosa isolate 8 obtained from cystic fibrosis patients after 16 to 20 hrs by broth microdilution method in presence of 120 uM carbonyl cyanide m-chlorophenyl-hydrazone; assay type: functional; method in brief: as §4
Pseudomonas aeruginosa [19] = assay: Antimicrobial activity against Pseudomonas aeruginosa isolate 8 obtained from cystic fibrosis patients after 16 to 20 hrs by broth microdilution method; assay type: functional; method in brief: as §5
Pseudomonas aeruginosa [20] = assay: Antimicrobial activity against Pseudomonas aeruginosa isolate 9 obtained from cystic fibrosis patients after 16 to 20 hrs by broth microdilution method in presence of 120 uM carbonyl cyanide m-chlorophenyl-hydrazone; assay type: functional; method in brief: as §4
Pseudomonas aeruginosa [21] = assay: Antimicrobial activity against Pseudomonas aeruginosa isolate 9 obtained from cystic fibrosis patients after 16 to 20 hrs by broth microdilution method; assay type: functional; method in brief: as §5
Pseudomonas aeruginosa [22] = assay: Antimicrobial activity against Pseudomonas aeruginosa isolate 10 obtained from cystic fibrosis patients after 16 to 20 hrs by broth microdilution method in presence of 120 uM carbonyl cyanide m-chlorophenyl-hydrazone; assay type: functional; method in brief: as §2
Pseudomonas aeruginosa [23] = assay: Antimicrobial activity against Pseudomonas aeruginosa isolate 10 obtained from cystic fibrosis patients after 16 to 20 hrs by broth microdilution method; assay type: functional; method in brief: as §3
Pseudomonas aeruginosa [24] = assay: Antimicrobial activity against Pseudomonas aeruginosa isolate 11 obtained from cystic fibrosis patients after 16 to 20 hrs by broth microdilution method in presence of 120 uM carbonyl cyanide m-chlorophenyl-hydrazone; assay type: functional; method in brief: as §2
Pseudomonas aeruginosa [25] = assay: Antimicrobial activity against Pseudomonas aeruginosa isolate 11 obtained from cystic fibrosis patients after 16 to 20 hrs by broth microdilution method; assay type: functional; method in brief: as §3
Pseudomonas aeruginosa [26] = assay: Antimicrobial activity against Pseudomonas aeruginosa isolate 12 obtained from cystic fibrosis patients after 16 to 20 hrs by broth microdilution method; assay type: functional; method in brief: as §3
Pseudomonas aeruginosa [27] = assay: Antimicrobial activity against Pseudomonas aeruginosa isolate 12 obtained from cystic fibrosis patients after 16 to 20 hrs by broth microdilution method in presence of 120 uM carbonyl cyanide m-chlorophenyl-hydrazone; assay type: functional; method in brief: as §2
Pseudomonas aeruginosa [28] = assay: Antimicrobial activity against Pseudomonas aeruginosa isolate 13 obtained from cystic fibrosis patients after 16 to 20 hrs by broth microdilution method in presence of 120 uM carbonyl cyanide m-chlorophenyl-hydrazone; assay type: functional; method in brief: as §2
Pseudomonas aeruginosa [29] = assay: Antimicrobial activity against Pseudomonas aeruginosa isolate 13 obtained from cystic fibrosis patients after 16 to 20 hrs by broth microdilution method; assay type: functional; method in brief: as §3
Pseudomonas aeruginosa [30] = assay: Antimicrobial activity against Pseudomonas aeruginosa isolate 14 obtained from cystic fibrosis patients after 16 to 20 hrs by broth microdilution method in presence of 120 uM carbonyl cyanide m-chlorophenyl-hydrazone; assay type: functional; method in brief: as §2
Pseudomonas aeruginosa [31] = assay: Antimicrobial activity against Pseudomonas aeruginosa isolate 14 obtained from cystic fibrosis patients after 16 to 20 hrs by broth microdilution method; assay type: functional; method in brief: as §3
Pseudomonas aeruginosa [32] = assay: Antimicrobial activity against Pseudomonas aeruginosa isolate 15 obtained from cystic fibrosis patients after 16 to 20 hrs by broth microdilution method in presence of 120 uM carbonyl cyanide m-chlorophenyl-hydrazone; assay type: functional; method in brief: as §2
Pseudomonas aeruginosa [33] = assay: Antimicrobial activity against Pseudomonas aeruginosa isolate 15 obtained from cystic fibrosis patients after 16 to 20 hrs by broth microdilution method; assay type: functional; method in brief: as §3
Pseudomonas aeruginosa [34] = assay: Antimicrobial activity against Pseudomonas aeruginosa isolate 16 obtained from cystic fibrosis patients after 16 to 20 hrs by broth microdilution method in presence of 120 uM carbonyl cyanide m-chlorophenyl-hydrazone; assay type: functional; method in brief: as §2
Pseudomonas aeruginosa [35] = assay: Antimicrobial activity against Pseudomonas aeruginosa isolate 16 obtained from cystic fibrosis patients after 16 to 20 hrs by broth microdilution method; assay type: functional; method in brief: as §3
Pseudomonas aeruginosa [36] = assay: Antimicrobial activity against Pseudomonas aeruginosa isolate 17 obtained from cystic fibrosis patients after 16 to 20 hrs by broth microdilution method in presence of 120 uM carbonyl cyanide m-chlorophenyl-hydrazone; assay type: functional; method in brief: as §4
Pseudomonas aeruginosa [37] = assay: Antimicrobial activity against Pseudomonas aeruginosa isolate 17 obtained from cystic fibrosis patients after 16 to 20 hrs by broth microdilution method; assay type: functional; method in brief: as §5
Pseudomonas aeruginosa [38] = assay: Antimicrobial activity against Pseudomonas aeruginosa isolate 18 obtained from cystic fibrosis patients after 16 to 20 hrs by broth microdilution method in presence of 120 uM carbonyl cyanide m-chlorophenyl-hydrazone; assay type: functional; method in brief: as §4
Pseudomonas aeruginosa [39] = assay: Antimicrobial activity against Pseudomonas aeruginosa isolate 18 obtained from cystic fibrosis patients after 16 to 20 hrs by broth microdilution method; assay type: functional; method in brief: as §5

Sequence of Beta-lactamase (Pseudomonas aeruginosa (strain ATCC 15692 / PAO1 / 1C / PRS 101 / LMG12228)) (P24735 27-397 limits assumed): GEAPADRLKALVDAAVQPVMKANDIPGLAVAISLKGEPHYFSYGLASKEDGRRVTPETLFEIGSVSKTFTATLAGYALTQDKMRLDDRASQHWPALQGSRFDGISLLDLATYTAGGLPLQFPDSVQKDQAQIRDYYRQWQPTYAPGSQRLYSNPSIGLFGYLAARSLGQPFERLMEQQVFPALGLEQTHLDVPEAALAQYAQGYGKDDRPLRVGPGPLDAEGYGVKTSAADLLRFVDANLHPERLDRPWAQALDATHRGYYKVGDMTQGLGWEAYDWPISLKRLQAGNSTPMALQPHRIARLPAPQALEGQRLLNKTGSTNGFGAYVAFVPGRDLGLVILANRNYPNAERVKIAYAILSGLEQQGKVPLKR

N#CC(C#N)=NNc1cccc(Cl)c1
2800 nmol/min: Activity [3]
1220 nmol/min: Activity [1]
3 nmol/min: Activity [2]

CN(C)[C@@H]1C(O)=C(C(N)=O)C(=O)[C@@]2(O)C(O)=C3C(=O)c4c(O)cccc4[C@@](C)(O)[C@H]3C[C@@H]12 [TETRACYCLINE]
8 µg/mL: MIC (Pseudomonas aeruginosa [4]) | MIC (Pseudomonas aeruginosa [5]) | MIC (Pseudomonas aeruginosa [6]) | MIC (Pseudomonas aeruginosa [7]) | MIC (Pseudomonas aeruginosa [8]) | MIC (Pseudomonas aeruginosa [9]) | MIC (Pseudomonas aeruginosa [10]) | MIC (Pseudomonas aeruginosa [11]) | MIC (Pseudomonas aeruginosa [12]) | MIC (Pseudomonas aeruginosa [13]) | MIC (Pseudomonas aeruginosa [14]) | MIC (Pseudomonas aeruginosa [15]) | MIC (Pseudomonas aeruginosa [16]) | MIC (Pseudomonas aeruginosa [17]) | MIC (Pseudomonas aeruginosa [18]) | MIC (Pseudomonas aeruginosa [20]) | MIC (Pseudomonas aeruginosa [21]) | MIC (Pseudomonas aeruginosa [22]) | MIC (Pseudomonas aeruginosa [23]) | MIC (Pseudomonas aeruginosa [24]) | MIC (Pseudomonas aeruginosa [25]) | MIC (Pseudomonas aeruginosa [26]) | MIC (Pseudomonas aeruginosa [27]) | MIC (Pseudomonas aeruginosa [28]) | MIC (Pseudomonas aeruginosa [29]) | MIC (Pseudomonas aeruginosa [30]) | MIC (Pseudomonas aeruginosa [31]) | MIC (Pseudomonas aeruginosa [32]) | MIC (Pseudomonas aeruginosa [33]) | MIC (Pseudomonas aeruginosa [34]) | MIC (Pseudomonas aeruginosa [35]) | MIC (Pseudomonas aeruginosa [36]) | MIC (Pseudomonas aeruginosa [37]) | MIC (Pseudomonas aeruginosa [38])
16 µg/mL: MIC (Pseudomonas aeruginosa [19]) | MIC (Pseudomonas aeruginosa [39])

Reference: ChEMBL document CHEMBL1687785, “ampG gene of Pseudomonas aeruginosa and its role in β-lactamase expression” (2010)
